Laboratory results published in ChEMBL document CHEMBL4138250, “Regioselective IBX-Mediated Synthesis of Coumarin Derivatives with Antioxidant and Anti-influenza Activities” (J Nat Prod, 2017).
Values after ≈ are worked out from the molar mass of the structure shown.

What was measured:
A549 [1] = experiment: Cytotoxicity against human A549 cells assessed as reduction in cell viability up to 120 ug/ml after 24 hrs by microscopic analysis; assay type: cell-based; conditions: a549, 24 h
Method in brief: (§1)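 A549 cells seeded at 2 × 10^5/mL; after 24 h, exposed to compounds at 10−120 μg/mL for a further 24 h. Viability assessed by microscopic examination, Trypan blue (0.02%) exclusion and MTT reduction. Cytotoxicity expressed as % reduction in viable cells relative to cultures treated with DMSO alone.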

A549 [2] = experiment: Cytotoxicity against human A549 cells assessed as reduction in cell viability up to 120 ug/ml after 24 hrs by MTT assay; assay type: cell-based; conditions: a549, 24 h; method in brief: as §1
[3] = Antioxidant activity assessed as DPPH radical scavenging activity incubated for 30 mins under dark condition; assay type: functional
Method in brief: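 Compounds serially diluted in EtOH (0.01−100 mg/mL) and added to freshly prepared DPPH (6 × 10−5 M in EtOH). Mixture shaken, kept 30 min in the dark, then absorbance read at 517 nm against a solvent blank. % scavenging is relative to a DPPH-only control, corrected for sample colour without DPPH. IC50 is the concentration giving 50% inhibition; triplicate runs.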

A549 [4] = experiment: Cytotoxicity against human A549 cells assessed as reduction in cell viability up to 120 ug/ml after 24 hrs by tryphan blue exclusion assay; assay type: cell-based; conditions: a549, 24 h; method in brief: as §1
Influenza A virus [5] = experiment: Antiviral activity against Influenza A virus (A/Puerto Rico/8/34(H1N1)) infected in A549 cells assessed as reduction in viral titer after 24 to 48 hrs by hemagglutination test; assay type: functional, organism-based; conditions: A/Puerto Rico/8/1934(H1N1)
Method in brief: (§2)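 Confluent A549 monolayers (DMEM, 10% FBS) infected with PR8 at MOI 0.0001 for 1 h at 37 °C, PBS-washed, then kept in 2% FBS medium. Compounds in DMSO were diluted in DMEM to final 30, 40, 60, 80 or 120 μg/mL, added after adsorption and kept to the end. DMSO was at most 0.2%, with matching DMSO-treated controls and mock infection. Supernatant HAU read at 24 and 48 h with human type 0 Rh+ erythrocytes.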

Influenza A virus [6] = experiment: Antiviral activity against Influenza A virus (A/Puerto Rico/8/34(H1N1)) infected in A549 cells assessed as reduction in viral titer at 120 ug/ml after 24 to 48 hrs by hemagglutination test relative to control; assay type: functional, A/Puerto Rico/8/1934(H1N1); parameters: scale not given: the % may be the effect or the level left; method in brief: as §2

Row | SMILES | Activity (A549 [1]) | Activity (A549 [2]) | IC50 [3] [µg/mL] | Activity (A549 [4]) | Activity (Influenza A virus [5]) | IC50 (Influenza A virus [5]) [µg/mL] | Activity (Influenza A virus [6]) [%]
1 | O=c1ccc2c(O)c(O)c(O)cc2o1 | Non-Toxic | Non-Toxic | 2500 (≈ 12.9 mM) | Non-Toxic | Dose-dependent effect | 47.9 (≈ 0.247 mM) | –
2 | O=c1ccc2cc(O)ccc2o1 [6-HYDROXYCOUMARIN] | Non-Toxic | Non-Toxic | > 200000 | Non-Toxic | Dose-dependent effect | 110 (≈ 0.678 mM) | 50
3 | O=c1ccc2ccc(O)c(O)c2o1 [DAPHNETIN] | – | – | 27200 (≈ 153 mM) | – | – | 146 (≈ 0.818 mM) | –
4 | O=c1ccc2cc(O)c(O)c(O)c2o1 | Non-Toxic | Non-Toxic | 8700 (≈ 44.8 mM) | Non-Toxic | Dose-dependent effect | 69.9 (≈ 0.36 mM) | –
5 | O=c1cc(O)c2ccc(O)c(O)c2o1 | – | – | 24100 (≈ 124 mM) | – | – | – | –
6 | COc1cc2ccc(=O)oc2c(O)c1O [FRAXETIN] | – | – | 39200 (≈ 188 mM) | – | – | – | –
7 | Nc1ccc2c(C(F)(F)F)cc(=O)oc2c1 | Non-Toxic | Non-Toxic | – | Non-Toxic | Dose-dependent effect | 51 (≈ 0.223 mM) | –
8 | O=c1ccc2ccc(O)cc2o1 [UMBELLIFERONE] | Non-Toxic | Non-Toxic | > 200000 | Non-Toxic | Dose-dependent effect | 110 (≈ 0.678 mM) | 50
9 | O=c1ccc2cc(O)c(O)cc2o1 [ESCULETIN] | – | – | 37700 (≈ 212 mM) | – | – | – | –
10 | O=c1ccc2c(O)c(O)ccc2o1 | Non-Toxic | Non-Toxic | – | Non-Toxic | Dose-dependent effect | 106 (≈ 0.598 mM) | 50
11 | Nc1ccc2c(C(F)(F)F)cc(=O)oc2c1O | Non-Toxic | Non-Toxic | 9300 (≈ 37.9 mM) | Non-Toxic | Dose-dependent effect | 47.8 (≈ 0.195 mM) | –
12 | Cc1cc(=O)oc2c(O)c(O)ccc12 [4-METHYLDAPHNETIN] | Non-Toxic | Non-Toxic | 22000 (≈ 114 mM) | Non-Toxic | Dose-dependent effect | 91.5 (≈ 0.476 mM) | –
